Values after ≈ are worked out from the molar mass of the structure shown. Active and inactive are the calls of the source. The calls are words filed in the database; no cut-off is given here.
What follows are molecules tested on Staphylococcus aureus (assay: Antibacterial activity against methicillin-resistant Staphylococcus aureus USA300 NRS384 clinical isolate preincubated followed by bacterial subculturing for 2 weeks). Settings: not given.
Format: functional
For `CCCCCCCCOc1ccc(NC(=O)Nc2ccc(/C(C)=N/NC(=N)N)cc2)cc1`, the Activity was “Active”.

These molecules were tested on Staphylococcus aureus (assay: Antibacterial activity against methicillin-resistant Staphylococcus aureus USA400 NRS123 clinical isolate after 20 hrs by broth microdilution method). Settings: USA400 NRS123, 20 h.
Format: functional
Procedure, shortened: (§1)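 CLSI broth microdilution in cation-adjusted Mueller Hinton broth; compounds serially diluted, triplicate samples; 37 °C, 20 h. MIC read visually as lowest concentration with no visible growth; mean of triplicate determinations reported.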
In the case of `C/C(=N\NC(=N)N)c1ccc(NC(=O)c2ccc3c(c2)OCCN3C)cc1`, the MIC is reported as 16 µg/mL (≈ 43.7 µM).
Molecule `C/C(=N\NC(=N)N)c1ccc(NC(=O)Nc2ccc(I)cc2)cc1` has an MIC of 10 µg/mL (≈ 22.9 µM).
With `C/C(=N\NC(=N)N)c1ccc(NC(=O)c2cc(-c3ccccc3)n(C)n2)cc1` the MIC was over 32 µg/mL.
`C/C(=N\NC(=N)N)c1ccc(NC(=O)c2cc(F)c(F)c(F)c2)cc1` gave an MIC of 16 µg/mL (≈ 45.8 µM).
With `CC(=O)Oc1ccccc1C(=O)Nc1ccc(/C(C)=N/NC(=N)N)cc1` the MIC was over 32 µg/mL.
`C/C(=N\NC(=N)N)c1ccc(NC(=O)Nc2nc3ccccc3s2)cc1` was tested, and the MIC was 10 µg/mL (≈ 27.2 µM).
For `C/C(=N\NC(=N)N)c1ccc(NC(=O)c2cccc(Oc3ccccc3)c2)cc1`, the MIC was 16 µg/mL (≈ 41.3 µM).
Molecule `C/C(=N\NC(=N)N)c1ccc(NC(=O)c2cc(C)oc2C)cc1` has an MIC of 24 µg/mL (≈ 76.6 µM).
`CCCCCCCCOc1ccc(NC(=O)Nc2ccc(/C(C)=N/NC(=N)N)cc2)cc1` was tested, and the MIC was 32 µg/mL (≈ 73 µM).
`C/C(=N\NC(=N)N)c1ccc(NC(=O)Cc2ccc(F)cc2)cc1` gave an MIC of 16 µg/mL (≈ 48.9 µM).
For `COc1ccc(C(=O)Nc2ccc(/C(C)=N/NC(=N)N)cc2)cc1OC`, the MIC was 16 µg/mL (≈ 45 µM).
`C/C(=N\NC(=N)N)c1ccc(NC(=O)Cc2cc(F)cc(F)c2)cc1` showed an MIC of 16 µg/mL (≈ 46.3 µM).

What follows are molecules tested on Staphylococcus aureus (assay: Antibacterial activity against methicillin-resistant Staphylococcus aureus USA300 NRS384 clinical isolate after 20 hrs by broth microdilution method). Settings: USA300 NRS384, 20 h.
Format: functional
Procedure, shortened: as §1
Work on `CCCCCCCCOc1ccc(NC(=O)Nc2ccc(/C(C)=N/NC(=N)N)cc2)cc1` yielded an MIC of 16 µg/mL (≈ 36.5 µM).

What follows are molecules tested on Staphylococcus aureus (assay: Bactericidal activity against vancomycin-resistant Staphylococcus aureus VRSA4 after 18 hrs by broth microdilution method). Settings: VRSA4, 18 h.
Format: functional
Procedure, shortened: (§2)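 From MIC wells without visible growth, 5 uL spotted onto Tryptic soy agar, incubated 37 °C for at least 18 h; MBC taken as lowest concentration giving 99.9% growth inhibition.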
For `CC(=O)NC[C@H]1CN(c2ccc(N3CCOCC3)c(F)c2)C(=O)O1` [LINEZOLID], the MBC was 8 µg/mL (≈ 23.7 µM).
With `CCCCCCCCOc1ccc(NC(=O)Nc2ccc(/C(C)=N/NC(=N)N)cc2)cc1` the MBC was 32 µg/mL (≈ 73 µM).

These molecules were tested on Staphylococcus aureus (assay: Bactericidal activity against Staphylococcus aureus RN4220 NRS107 clinical isolate after 18 hrs by broth microdilution method). Settings: RN4220 NRS107, 18 h.
Format: functional
Procedure, shortened: as §2
`CC(=O)NC[C@H]1CN(c2ccc(N3CCOCC3)c(F)c2)C(=O)O1` [LINEZOLID] was tested, and the MBC was 32 µg/mL (≈ 94.9 µM).
Molecule `CCCCCCCCOc1ccc(NC(=O)Nc2ccc(/C(C)=N/NC(=N)N)cc2)cc1` has an MBC of 32 µg/mL (≈ 73 µM).

The molecules below were run on Staphylococcus aureus (assay: Bactericidal activity against methicillin-resistant Staphylococcus aureus USA100 NRS382 clinical isolate after 18 hrs by broth microdilution method). Settings: USA100 NRS382, 18 h.
Format: functional
Procedure, shortened: as §2
Work on `CC(=O)NC[C@H]1CN(c2ccc(N3CCOCC3)c(F)c2)C(=O)O1` [LINEZOLID] yielded an MBC of 16 µg/mL (≈ 47.4 µM).
`CCCCCCCCOc1ccc(NC(=O)Nc2ccc(/C(C)=N/NC(=N)N)cc2)cc1` showed an MBC of 32 µg/mL (≈ 73 µM).

What follows are molecules tested on Staphylococcus aureus (assay: Bactericidal activity against vancomycin-resistant Staphylococcus aureus VRSA10 after 18 hrs by broth microdilution method). Settings: VRSA10, 18 h.
Format: functional
Procedure, shortened: as §2
In the case of `CC(=O)NC[C@H]1CN(c2ccc(N3CCOCC3)c(F)c2)C(=O)O1` [LINEZOLID], the MBC is reported as 16 µg/mL (≈ 47.4 µM).
With `CCCCCCCCOc1ccc(NC(=O)Nc2ccc(/C(C)=N/NC(=N)N)cc2)cc1` the MBC was 32 µg/mL (≈ 73 µM).

These molecules were tested on Staphylococcus aureus (assay: Antibacterial activity against methicillin-resistant Staphylococcus aureus USA200 NRS383 clinical isolate after 20 hrs by broth microdilution method). Settings: USA200 NRS383, 20 h.
Format: functional
Procedure, shortened: as §1
For `CCCCCCCCOc1ccc(NC(=O)Nc2ccc(/C(C)=N/NC(=N)N)cc2)cc1`, the MIC was 16 µg/mL (≈ 36.5 µM).

These molecules were tested on Staphylococcus aureus (assay: Antibacterial activity against methicillin-resistant Staphylococcus aureus USA100 NRS382 clinical isolate preincubated followed by bacterial subculturing for 2 weeks). Settings: not given.
Format: functional
For `CCCCCCCCOc1ccc(NC(=O)Nc2ccc(/C(C)=N/NC(=N)N)cc2)cc1`, the Activity was “Active”.

Each molecule was assayed on Staphylococcus aureus (assay: Antibacterial activity against vancomycin-resistant Staphylococcus aureus VRSA4 after 20 hrs by broth microdilution method). Settings: VRSA4, 20 h.
Format: functional
Procedure, shortened: as §1
Work on `CCCCCCCCOc1ccc(NC(=O)Nc2ccc(/C(C)=N/NC(=N)N)cc2)cc1` yielded an MIC of 16 µg/mL (≈ 36.5 µM).

The molecules below were run on Staphylococcus aureus (assay: Antibacterial activity against Staphylococcus aureus RN4220 NRS107 clinical isolate after 20 hrs by broth microdilution method). Settings: RN4220 NRS107, 20 h.
Format: functional
Procedure, shortened: as §1
In the case of `CCCCCCCCOc1ccc(NC(=O)Nc2ccc(/C(C)=N/NC(=N)N)cc2)cc1`, the MIC is reported as 16 µg/mL (≈ 36.5 µM).

The molecules below were run on Staphylococcus aureus (assay: Antibacterial activity against methicillin-resistant Staphylococcus aureus USA100 NRS382 clinical isolate after 20 hrs by broth microdilution method). Settings: USA100 NRS382, 20 h.
Format: functional
Procedure, shortened: as §1
`CCCCCCCCOc1ccc(NC(=O)Nc2ccc(/C(C)=N/NC(=N)N)cc2)cc1` showed an MIC of 16 µg/mL (≈ 36.5 µM).

These molecules were tested on Staphylococcus aureus (assay: Bactericidal activity against methicillin-resistant Staphylococcus aureus USA200 NRS383 clinical isolate after 18 hrs by broth microdilution method). Settings: USA200 NRS383, 18 h.
Format: functional
Procedure, shortened: as §2
`CC(=O)NC[C@H]1CN(c2ccc(N3CCOCC3)c(F)c2)C(=O)O1` [LINEZOLID] gave an MBC of 32 µg/mL (≈ 94.9 µM).
Work on `CCCCCCCCOc1ccc(NC(=O)Nc2ccc(/C(C)=N/NC(=N)N)cc2)cc1` yielded an MBC of 16 µg/mL (≈ 36.5 µM).

The molecules below were run on Staphylococcus aureus (assay: Antibacterial activity against methicillin-resistant Staphylococcus aureus USA200 NRS383 clinical isolate preincubated followed by bacterial subculturing for 2 weeks). Settings: not given.
Format: functional
With `CCCCCCCCOc1ccc(NC(=O)Nc2ccc(/C(C)=N/NC(=N)N)cc2)cc1` the Activity was “Active”.

The molecules below were run on Staphylococcus aureus (assay: Bactericidal activity against methicillin-resistant Staphylococcus aureus USA300 NRS384 clinical isolate after 18 hrs by broth microdilution method). Settings: USA300 NRS384, 18 h.
Format: functional
Procedure, shortened: as §2
Molecule `CC(=O)NC[C@H]1CN(c2ccc(N3CCOCC3)c(F)c2)C(=O)O1` [LINEZOLID] has an MBC of 16 µg/mL (≈ 47.4 µM).
For `CCCCCCCCOc1ccc(NC(=O)Nc2ccc(/C(C)=N/NC(=N)N)cc2)cc1`, the MBC was 16 µg/mL (≈ 36.5 µM).

What follows are molecules tested on Staphylococcus aureus (assay: Antibacterial activity against methicillin-resistant Staphylococcus aureus USA400 NRS123 clinical isolate preincubated followed by bacterial subculturing for 2 weeks). Settings: not given.
Format: functional
In the case of `CCCCCCCCOc1ccc(NC(=O)Nc2ccc(/C(C)=N/NC(=N)N)cc2)cc1`, the Activity is reported as “Active”.

Each molecule was assayed on Staphylococcus aureus (assay: Bactericidal activity against methicillin-resistant Staphylococcus aureus USA400 NRS123 clinical isolate after 18 hrs by broth microdilution method). Settings: USA400 NRS123, 18 h.
Format: functional
Procedure, shortened: as §2
With `CC(=O)NC[C@H]1CN(c2ccc(N3CCOCC3)c(F)c2)C(=O)O1` [LINEZOLID] the MBC was 32 µg/mL (≈ 94.9 µM).
For `CCCCCCCCOc1ccc(NC(=O)Nc2ccc(/C(C)=N/NC(=N)N)cc2)cc1`, the MBC was 32 µg/mL (≈ 73 µM).

These molecules were tested on Staphylococcus aureus (assay: Antibacterial activity against vancomycin-resistant Staphylococcus aureus VRSA10 after 20 hrs by broth microdilution method). Settings: VRSA10, 20 h.
Format: functional
Procedure, shortened: as §1
Work on `CCCCCCCCOc1ccc(NC(=O)Nc2ccc(/C(C)=N/NC(=N)N)cc2)cc1` yielded an MIC of 16 µg/mL (≈ 36.5 µM).

— ChEMBL document CHEMBL4014276, “Diphenylurea derivatives for combating methicillin- and vancomycin-resistant Staphylococcus aureus” (Eur J Med Chem, 2017)
